Measured values from different studies.
Lines come from different studies, so protocols differ.
Target: MAP kinase-interacting serine/threonine-protein kinase 1 (MKNK1, Homo sapiens, UniProt Q9BUB5)

SMILES | assay | setting | remaining binding [%]
CNC(=O)[C@@H]1CC[C@@H](n2c(-c3ccc4cnccc4c3)nc3ccc(C(=O)NCc4cccc(C(N)=O)c4)cc32)C1 | binding, competition with immobilised ligand | 1 µM | 100
CCS(=O)(=O)c1cc2cc(C[C@@](O)(CC(C)(C)c3ccc(F)cc3C(N)=O)C(F)(F)F)[nH]c2cn1 | cell-free assay, competition with immobilised ligand | 1 µM | 46
O=C(NCC1CCOCC1)c1n[nH]cc1NC(=O)c1c(F)cccc1F | binding, competition with immobilised ligand | 1 µM | 88
Cc1cnc(Nc2ccc(C(=O)N3CCC(N4CCCC4)CC3)cc2)nc1-c1cc2ccccc2s1 | binding, competition with immobilised ligand | 1 µM | 48
COc1ncc2cc3ccccc3nc2c1C#N | cell-free assay, competition with immobilised ligand | 5 µM | 96
CN(C)c1nccc(-c2cnc3ncccn23)n1 | binding | 1 µM | 67
Cc1nc(Cc2cccc(C(F)(F)F)c2)sc1-c1ccc(C(N)=O)nc1 | cell-free assay, competition with immobilised ligand | 1 µM | 100
Nc1ncc2c(n1)-c1c([nH]c3ccc(C#CC4CC4)cc13)CCCC2 | binding, competition with immobilised ligand | 1 µM | 86
N[C@@H]1CCN(c2nccc(-c3cnn4ncccc34)n2)C1 | binding | 1 µM | 68
O=C(c1ccc(Nc2ncc(Cl)c(-c3cc4ccccc4s3)n2)cc1)N1CCC(N2CCCC2)CC1 | binding, competition with immobilised ligand | 1 µM | 24
CN(c1ccnc(CNc2nc(Nc3ccc4c(c3)CC(=O)N4)ncc2C(F)(F)F)n1)S(C)(=O)=O | cell-free assay, competition with immobilised ligand | 1 µM | 45
C[C@@H](c1ccc(-n2cnc3c(N)ncnc32)cc1)N1CCc2nn(C)c(Cc3ccccc3)c2C1=O | binding, competition with immobilised ligand | 0.1 µM | 58
F[C@@H]1CCN(c2nccc(-c3cnn4ncccc34)n2)C1 | binding | 1 µM | 100
C[C@@H]1CN(c2ccc3ncc(-c4ccc5[nH]nc(C6CC6)c5c4)n3n2)C[C@H](C)O1 | binding, competition with immobilised ligand | 50 nM | 92
CC1CCCN1c1nccc(-c2cnn3ncccc23)n1 (stereo not shown) | binding | 1 µM | 89
O=C(c1ccc(Nc2nccc(-c3cc4ccccc4s3)n2)cc1)N1CCC(N2CCCC2)CC1 | binding, competition with immobilised ligand | 1 µM | 18
C[C@@H]1CCN(c2nccc(-c3cnn4ncccc34)n2)C1 | binding | 1 µM | 74
COc1cc(-c2cn(C3CCc4c(F)cccc4N(CC(F)(F)F)C3=O)nn2)ccc1-n1cnc(C)c1 (stereo not shown) | cell-free assay, competition with immobilised ligand | 1 µM | 87
CN(CCCC(F)(F)F)c1nccc(-c2cnn3ncccc23)n1 | binding | 1 µM | 100
NS(=O)(=O)c1cc(NC(=O)Cc2ccccc2)ccc1Oc1cccc(Cl)c1 | cell-free assay, competition with immobilised ligand | 1 µM | 79
c1cnn2ncc(-c3ccnc(N4CCC45COC5)n3)c2c1 | binding | 1 µM | 53
CC(=O)C1=C(C)N(c2cccc(C(F)(F)F)c2)C(=O)N[C@@H]1c1ccc(C#N)nc1 | cell-free assay, competition with immobilised ligand | 1 µM | 100
CC(C)(C)c1ccc(-c2nc(CBr)nn2-c2cccc(O)c2)cc1 | cell-free assay, competition with immobilised ligand | 10 µM | 57
CNC(=O)Nc1ccc2c(c1)[C@@]1(CC2)OC(=O)N(CC(=O)N(Cc2ccc(F)cc2)[C@@H](C)C(F)(F)F)C1=O | cell-free assay, competition with immobilised ligand | 1 µM | 94
COc1cnc(Nc2cccc(S(N)(=O)=O)c2)nc1N1CCN(c2ccccc2)C(=O)C1 | binding, competition with immobilised ligand | 1 µM | 98
